A word on the IC50: it is the concentration at which inhibition is half-maximal. A lower IC50 goes with greater potency.

This note sets out measurements from ChEMBL document CHEMBL2034831, “Quinazoline-tyrphostin as a new class of antitumor agents, molecular properties prediction, synthesis and biological testing” (Eur J Med Chem, 2012).

Format in all cases: functional, cell-based
Experiment [1] deals with MCF7. Nature of the experiment: Cytotoxicity against human MCF7 cells after 3 days by MTT assay. To be noted: MCF7, 72 h. An outline of the steps: (§1)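 Cells kept in RPMI-1640 with 10% calf serum. Exponentially growing cells seeded at 4 × 10⁴ cells/mL, then medium replaced with fresh medium holding test compound (controls got solvent only). After incubation, MTT added for a further 4 h at 37 °C and formazan dissolved in DMSO. Read by OD. %inhibition = (OD control − OD test)/OD control × 100. Compounds giving ≥70% inhibition in a one-dose prescreen were serially diluted (0.06–0.002 range) for IC50.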
(In general: Formazan colour is commonly taken as a measure of viable cells.)

Experiment [2] relates to HeLa. Nature of the experiment: Cytotoxicity against human HeLa cells after 3 days by MTT assay. To be noted: 72 h. An outline of the steps: as §1
The subject of experiment [3] is HepG2. Put plainly: Cytotoxicity against human HepG2 cells after 3 days by MTT assay. To be noted: HepG2, 72 h. An outline of the steps: as §1

As to `Cc1ccc2nc(C)n(NC(=O)CC#N)c(=O)c2c1`, the IC50 in experiment [1] is 40 µM; in experiment [2] it was 30 µM; in experiment [3], 55 µM.

Consider `CCOC(=O)c1c(N)sc(C(=O)Nn2c(C)nc3ccc(C)cc3c2=O)c1N`, for which the IC50 in experiment [1] was 16 µM; in experiment [2], 23 µM; in experiment [3] it was 22 µM.

With `Cc1ccc2nc(C)n(-n3c(N)c(C#N)c(-c4ccccc4)c(C#N)c3=O)c(=O)c2c1`, the half-maximal inhibitory concentration (IC50) is 8 µM in experiment [1], 5 µM in experiment [2] and 10 µM in experiment [3].

`Cc1ccc2nc(C)n(NC(=O)c3sc(N)c(C#N)c3N)c(=O)c2c1`: the figures for the IC50 in experiment [1], in experiment [2] and in experiment [3] were 10 µM, 15 µM and 15 µM, respectively.

`COc1cccc2c1C(=O)c1c(O)c3c(c(O)c1C2=O)C[C@@](O)(C(=O)CO)C[C@@H]3O[C@H]1C[C@H](N)[C@H](O)[C@H](C)O1` [DOXORUBICIN]: the IC50 in experiment [2] is 8 µM; in experiment [3], 9 µM.

Consider `Cc1ccc2nc(C)n(NC(=O)/C(C#N)=N/Nc3ccccc3)c(=O)c2c1`, for which the IC50 was 19 µM in experiment [1], 79 µM in experiment [2] and 12 µM in experiment [3].

For `Cc1ccc2nc(C)n(NC(=O)c3sc(=S)n(Cc4ccccc4)c3N)c(=O)c2c1`, the IC50 in experiment [1] is 10 µM; in experiment [2], 26 µM; in experiment [3] it was 32 µM.

Consider `Cc1ccc2nc(C)n(NC(=O)/C(C#N)=N/Nc3ccc(S(N)(=O)=O)cc3)c(=O)c2c1`, for which the IC50 in experiment [1] came to 9 µM; in experiment [2], 12 µM; in experiment [3], 9 µM.

For the compound `Cc1ccc2nc(C)n(NC(=O)/C(C#N)=C/c3ccccc3)c(=O)c2c1`, the IC50 in experiment [1] worked out at 9 µM; in experiment [2] it was 13 µM; in experiment [3], 14 µM.

On to `Cc1ccc2nc(C)n(NC(=O)c3cc4ccccc4oc3=N)c(=O)c2c1`, for which the values for the IC50 in experiment [1], in experiment [2] and in experiment [3] were 17 µM, 38 µM and 23 µM, respectively.

Turning to `Cc1ccc2nc(C)n(NC(=O)/C(C#N)=C/c3ccc(Cl)cc3)c(=O)c2c1`, the IC50 in experiment [1] was 12 µM; in experiment [2], 12 µM; in experiment [3], 9 µM.

As to `Cc1ccc2nc(C)n(NC(=O)/C(C#N)=C/c3ccc([N+](=O)[O-])cc3)c(=O)c2c1`, the IC50 was found to be 12 µM in experiment [1], 15 µM in experiment [2] and 10 µM in experiment [3].

As to `Cc1ccc2nc(C)n(-n3c(O)cc(N)c(C#N)c3=O)c(=O)c2c1`, the figures for the IC50 in experiment [1], in experiment [2] and in experiment [3] were 26 µM, 45 µM and 41 µM, respectively.

In the case of `Cc1ccc2nc(C)n(NC(=O)/C(C#N)=C/c3cccc(O)c3)c(=O)c2c1`, the IC50 in experiment [1] came out at 15 µM; in experiment [2], 14 µM; in experiment [3], 14 µM.

As for `CCOC(=O)c1c(-c2ccccc2)c(C#N)c(=O)n(-n2c(C)nc3ccc(C)cc3c2=O)c1N`, the IC50 amounted to 17 µM in experiment [1], 21 µM in experiment [2] and 52 µM in experiment [3].

Regarding `Cc1ccc2nc(C)n(NC(=O)c3sc(=S)n(-c4ccccc4)c3N)c(=O)c2c1`, the IC50 in experiment [1] turned out to be 13 µM; in experiment [2] it was 35 µM; in experiment [3] it was 27 µM.

Take `Cc1ccc2nc(C)n(-n3c(N)cc(N)c(C#N)c3=O)c(=O)c2c1`: the IC50 is 10 µM in experiment [1], 15 µM in experiment [2] and 17 µM in experiment [3].

Take `Cc1ccc2nc(C)n(NC(=O)c3sc4c(c3N)CCCC4)c(=O)c2c1`: the IC50 in experiment [1] was 18 µM; in experiment [2], 31 µM; in experiment [3], 22 µM.

Take `Cc1ccc2nc(C)n(NC(=O)/C(C#N)=C/c3ccc(O)c(O)c3)c(=O)c2c1`: the IC50 in experiment [1], in experiment [2] and in experiment [3] was 8 µM each time.

With `Cc1ccc2nc(C)n(NC(=O)/C(C#N)=C/c3ccc(O)cc3)c(=O)c2c1`, the IC50 in experiment [1] is 14 µM; in experiment [2], 13 µM; in experiment [3], 13 µM.

As for `Cc1ccc(/C=C(\C#N)C(=O)Nn2c(C)nc3ccc(C)cc3c2=O)cc1`, the IC50 in experiment [1] was determined as 10 µM; in experiment [2], 9 µM; in experiment [3], 12 µM.
